From ChEMBL document CHEMBL1141963, “Ketene aminal-based lactam derivatives as a novel class of orally active FXa inhibitors” (Bioorg Med Chem Lett, 2005) come the findings set out here.

Some results are limits rather than exact numbers.

Assay [1] deals with T1, Coagulation factor X (Homo sapiens, UniProt P00742). The experiment in a line: Inhibitory activity against human FXa.
Target sequence in this assay (P00742 41-179 limits assumed): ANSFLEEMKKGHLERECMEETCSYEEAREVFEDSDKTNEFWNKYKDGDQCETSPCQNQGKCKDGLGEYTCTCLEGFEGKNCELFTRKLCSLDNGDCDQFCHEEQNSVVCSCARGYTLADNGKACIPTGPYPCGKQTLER
Target sequence in this assay (P00742 235-488 limits assumed): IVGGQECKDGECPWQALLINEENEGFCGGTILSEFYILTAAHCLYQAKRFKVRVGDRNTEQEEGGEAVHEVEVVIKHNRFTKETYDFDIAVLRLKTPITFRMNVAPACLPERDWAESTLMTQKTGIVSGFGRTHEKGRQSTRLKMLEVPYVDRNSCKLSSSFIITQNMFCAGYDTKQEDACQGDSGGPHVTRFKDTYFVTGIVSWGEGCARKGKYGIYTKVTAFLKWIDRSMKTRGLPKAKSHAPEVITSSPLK
Assay [2] concerns the target T1, Coagulation factor X. Kind of assay: Anticoagulant potency in human plasma as measured by prothrombin time.
Target sequence in this assay (P00742 whole entry, looked up): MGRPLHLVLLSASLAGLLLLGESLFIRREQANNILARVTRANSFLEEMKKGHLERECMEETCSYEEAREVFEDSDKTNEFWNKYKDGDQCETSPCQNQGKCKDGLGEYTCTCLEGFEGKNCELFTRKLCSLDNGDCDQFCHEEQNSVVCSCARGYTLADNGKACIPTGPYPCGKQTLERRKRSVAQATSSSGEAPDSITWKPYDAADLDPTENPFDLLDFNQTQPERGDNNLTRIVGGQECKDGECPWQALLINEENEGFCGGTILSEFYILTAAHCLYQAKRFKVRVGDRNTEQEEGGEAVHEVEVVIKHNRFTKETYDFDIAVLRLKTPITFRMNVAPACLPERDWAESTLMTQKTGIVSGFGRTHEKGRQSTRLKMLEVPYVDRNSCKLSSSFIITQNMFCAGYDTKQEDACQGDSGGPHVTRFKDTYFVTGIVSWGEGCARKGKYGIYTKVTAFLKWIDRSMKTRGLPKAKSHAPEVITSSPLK
Assay [3] in a line: Binding affinity to trypsin. Also noted: species or system Homo sapiens. An outline of the steps:
(§1)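 Human enzymes, each assayed against a low-molecular-weight synthetic substrate. Ki was calculated from IC50 assuming competitive inhibition, as Ki = IC50/(1 + [S]/Km), where [S] is the substrate concentration in the assay and Km the substrate's Michaelis constant. Values are averages of two independent determinations.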

The target in a further assay is Prothrombin (Homo sapiens, UniProt P00734). The experiment in a line: Binding affinity to thrombin. The essentials: as §1
The target in another assay is Plasma kallikrein (Homo sapiens, UniProt P03952). Kind of assay: Binding affinity to plasma kallikrein. The essentials:
as §1

For assay [4], the target named is Urokinase-type plasminogen activator (Homo sapiens, UniProt P00749). Kind of assay: Binding affinity to urokinase. The essentials:
as §1

In a further assay the target is Plasminogen (Homo sapiens, UniProt P00747). Kind of assay: Binding affinity to plasmin. An outline of the steps: as §1
Sequence of Plasminogen (P00747 97-580 limits assumed): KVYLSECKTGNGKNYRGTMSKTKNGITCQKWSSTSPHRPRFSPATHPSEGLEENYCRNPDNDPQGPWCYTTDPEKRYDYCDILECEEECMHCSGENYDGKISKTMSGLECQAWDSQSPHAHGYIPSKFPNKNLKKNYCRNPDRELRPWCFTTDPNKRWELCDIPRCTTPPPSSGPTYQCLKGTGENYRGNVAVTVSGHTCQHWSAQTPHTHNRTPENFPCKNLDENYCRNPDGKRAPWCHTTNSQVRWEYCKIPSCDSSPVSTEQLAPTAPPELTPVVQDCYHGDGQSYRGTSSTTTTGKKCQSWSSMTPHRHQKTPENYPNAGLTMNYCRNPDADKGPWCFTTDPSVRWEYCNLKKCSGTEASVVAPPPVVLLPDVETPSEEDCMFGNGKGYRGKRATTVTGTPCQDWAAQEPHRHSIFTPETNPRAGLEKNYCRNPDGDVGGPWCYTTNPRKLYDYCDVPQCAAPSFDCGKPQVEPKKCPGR
Sequence of Plasminogen (P00747 581-810 limits assumed): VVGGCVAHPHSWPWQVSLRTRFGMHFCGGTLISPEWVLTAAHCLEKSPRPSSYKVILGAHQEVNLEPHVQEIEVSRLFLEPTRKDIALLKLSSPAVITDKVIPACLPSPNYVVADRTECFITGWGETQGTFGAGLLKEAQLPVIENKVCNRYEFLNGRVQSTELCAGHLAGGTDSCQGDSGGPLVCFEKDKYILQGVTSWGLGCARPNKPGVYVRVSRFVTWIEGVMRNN
The target in assay [5] is Tissue-type plasminogen activator (Homo sapiens, UniProt P00750). The experiment in a line: Binding affinity to tPA. The essentials:
as §1

The target in assay [6] is Vitamin K-dependent protein C (Homo sapiens, UniProt P04070). Kind of assay: Binding affinity to activated protein C. An outline of the steps:
as §1

A further assay deals with Coagulation factor IX (Homo sapiens, UniProt P00740). The experiment in a line: Binding affinity to factor IXa. An outline of the steps:
as §1

Another assay deals with T2, Coagulation factor VII (Homo sapiens, UniProt P08709).
T2 sequence (P08709 whole entry): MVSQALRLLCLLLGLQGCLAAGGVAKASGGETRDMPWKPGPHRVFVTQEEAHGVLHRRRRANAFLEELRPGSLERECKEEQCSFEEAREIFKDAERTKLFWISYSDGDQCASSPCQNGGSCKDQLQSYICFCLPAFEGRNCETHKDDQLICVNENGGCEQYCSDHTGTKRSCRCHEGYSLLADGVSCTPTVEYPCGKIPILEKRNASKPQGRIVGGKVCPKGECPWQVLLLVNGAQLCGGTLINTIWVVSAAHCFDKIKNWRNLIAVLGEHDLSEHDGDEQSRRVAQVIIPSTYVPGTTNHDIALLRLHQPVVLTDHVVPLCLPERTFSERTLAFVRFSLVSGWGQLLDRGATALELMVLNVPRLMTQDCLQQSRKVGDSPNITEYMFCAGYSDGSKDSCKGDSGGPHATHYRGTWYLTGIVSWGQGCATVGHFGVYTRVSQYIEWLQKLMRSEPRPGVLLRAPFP
The experiment in a line: Binding affinity to factor VIIa. An outline of the steps: as §1

The target in another assay is Chymotrypsinogen B (Homo sapiens, UniProt P17538). Kind of assay: Binding affinity to chymotrypsin. An outline of the steps:
as §1

Sequence of Tissue-type plasminogen activator (P00750 whole entry): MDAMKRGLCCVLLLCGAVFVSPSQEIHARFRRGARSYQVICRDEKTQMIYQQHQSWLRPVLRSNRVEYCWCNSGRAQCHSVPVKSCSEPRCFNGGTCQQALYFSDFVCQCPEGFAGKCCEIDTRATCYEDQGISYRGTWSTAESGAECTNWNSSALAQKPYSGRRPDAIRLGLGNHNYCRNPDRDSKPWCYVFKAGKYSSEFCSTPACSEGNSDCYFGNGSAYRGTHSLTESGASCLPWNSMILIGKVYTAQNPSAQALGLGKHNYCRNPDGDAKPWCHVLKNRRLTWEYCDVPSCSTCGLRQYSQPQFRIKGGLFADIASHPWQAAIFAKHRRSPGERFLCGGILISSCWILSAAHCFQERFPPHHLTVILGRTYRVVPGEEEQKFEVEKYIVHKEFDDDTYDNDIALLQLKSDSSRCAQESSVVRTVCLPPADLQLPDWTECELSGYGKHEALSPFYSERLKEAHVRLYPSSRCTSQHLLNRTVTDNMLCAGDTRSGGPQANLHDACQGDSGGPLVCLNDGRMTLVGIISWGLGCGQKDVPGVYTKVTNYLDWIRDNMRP
Sequence of Chymotrypsinogen B (P17538 34-164 limits assumed, other chains not shown): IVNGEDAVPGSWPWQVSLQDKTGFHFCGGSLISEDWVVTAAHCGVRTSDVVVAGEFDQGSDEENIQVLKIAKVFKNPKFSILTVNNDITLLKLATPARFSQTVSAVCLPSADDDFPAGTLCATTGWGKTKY
Sequence of Chymotrypsinogen B (P17538 167-263 limits assumed, other chains not shown): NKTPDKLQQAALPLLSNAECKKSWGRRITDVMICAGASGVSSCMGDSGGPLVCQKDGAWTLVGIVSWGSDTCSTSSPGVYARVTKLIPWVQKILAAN
Sequence of Coagulation factor IX (P00740 47-191 limits assumed): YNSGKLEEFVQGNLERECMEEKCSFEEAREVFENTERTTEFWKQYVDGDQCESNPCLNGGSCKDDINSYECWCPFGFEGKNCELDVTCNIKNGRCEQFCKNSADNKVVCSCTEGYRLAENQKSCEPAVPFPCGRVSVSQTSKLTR
Sequence of Coagulation factor IX (P00740 227-461 limits assumed): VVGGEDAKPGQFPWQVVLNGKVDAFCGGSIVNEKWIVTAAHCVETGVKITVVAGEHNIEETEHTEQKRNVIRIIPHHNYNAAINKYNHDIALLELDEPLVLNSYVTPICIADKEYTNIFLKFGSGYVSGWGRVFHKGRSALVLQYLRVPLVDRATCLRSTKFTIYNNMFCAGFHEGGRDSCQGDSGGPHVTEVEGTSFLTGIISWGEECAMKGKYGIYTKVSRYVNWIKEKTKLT
Sequence of Plasma kallikrein (P03952 20-390 limits assumed): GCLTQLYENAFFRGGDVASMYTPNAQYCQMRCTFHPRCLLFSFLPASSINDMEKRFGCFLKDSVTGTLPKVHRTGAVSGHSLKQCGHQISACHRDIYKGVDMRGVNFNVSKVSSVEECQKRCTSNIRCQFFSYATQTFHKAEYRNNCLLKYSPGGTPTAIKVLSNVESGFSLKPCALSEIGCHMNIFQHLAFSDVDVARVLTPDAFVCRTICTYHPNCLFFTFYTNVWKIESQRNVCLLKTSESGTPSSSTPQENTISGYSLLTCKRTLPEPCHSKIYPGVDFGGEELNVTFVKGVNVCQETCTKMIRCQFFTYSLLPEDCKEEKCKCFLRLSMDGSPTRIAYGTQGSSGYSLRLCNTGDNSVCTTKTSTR
Sequence of Plasma kallikrein (P03952 391-638 limits assumed): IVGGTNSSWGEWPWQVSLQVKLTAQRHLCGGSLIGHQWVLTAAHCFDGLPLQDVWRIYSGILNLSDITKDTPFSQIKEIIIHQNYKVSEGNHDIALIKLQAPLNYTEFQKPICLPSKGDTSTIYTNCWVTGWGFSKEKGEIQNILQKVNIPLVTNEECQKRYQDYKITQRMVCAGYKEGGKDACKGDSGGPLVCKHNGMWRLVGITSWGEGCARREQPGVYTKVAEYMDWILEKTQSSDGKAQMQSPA
Sequence of Vitamin K-dependent protein C (P04070 43-197 limits assumed): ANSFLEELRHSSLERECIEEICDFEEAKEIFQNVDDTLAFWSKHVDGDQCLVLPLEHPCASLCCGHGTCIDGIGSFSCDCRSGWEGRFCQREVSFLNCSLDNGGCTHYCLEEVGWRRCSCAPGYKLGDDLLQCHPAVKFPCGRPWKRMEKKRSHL
Sequence of Vitamin K-dependent protein C (P04070 212-461 limits assumed): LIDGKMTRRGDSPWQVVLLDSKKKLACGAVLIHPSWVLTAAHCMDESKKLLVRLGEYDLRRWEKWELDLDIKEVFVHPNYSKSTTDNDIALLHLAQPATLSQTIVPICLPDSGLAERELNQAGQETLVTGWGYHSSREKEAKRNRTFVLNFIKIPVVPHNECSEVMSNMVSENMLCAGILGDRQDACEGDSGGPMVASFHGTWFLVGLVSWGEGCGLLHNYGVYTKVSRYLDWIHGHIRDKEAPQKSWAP

What is called IC50 is the concentration at which inhibition is half-maximal. Read a high IC50 as a need for much substance. In turn, `Cc1cc2cc(N/C(N[C@H]3CCCCN(CC(=O)N4CCCC4)C3=O)=C(/C#N)C(=O)NC(N)=O)ccc2o1` registered an IC50 on Coagulation factor X [1] of 0.013 µM. At Coagulation factor X [2], this compound had a 2PT of 7 µM. Turning to `COc1cccc(N/C(=C\[N+](=O)[O-])N[C@H]2CCCCN(CC(=O)N3CCCC3)C2=O)c1`, at Coagulation factor X [1], the midpoint of inhibition, the IC50, lay at 6.7 µM.

Take `Cc1cc2cc(NC(=N/[C@H]3CCCCN(CC(=O)N4CCCC4)C3=O)/C(C#N)=C(\O)c3ccc(Cl)cc3)ccc2o1`: the IC50 against Coagulation factor X [1] came out at 0.013 µM. Further, on Coagulation factor X [2], the 2PT is 62 µM. Taken in the same sequence, the figures for `COc1ccc(/C(O)=C(C#N)/C(=N\[C@H]2CCCCN(CC(=O)N3CCCC3)C2=O)Nc2ccc3oc(C)cc3c2)cc1` were 0.013 µM and 36 µM.

At Coagulation factor X [1], `O=C(CN1CCCC[C@H](N/C(=C/[N+](=O)[O-])Nc2ccccc2)C1=O)N1CCCC1` came in with an IC50 of 16.5 µM. Same read-out and setting: the value for `Cc1ccc(N/C(=C\[N+](=O)[O-])N[C@H]2CCCCN(CC(=O)N3CCCC3)C2=O)cc1` was > 34 µM.

`Cc1cc2cc(NC(/C=C(\O)c3nccs3)=N/[C@H]3CCCCN(CC(=O)N4CCCC4)C3=O)ccc2o1`: the midpoint of inhibition against Coagulation factor X [1], the IC50, lay at 0.01 µM. The same compound came in with a 2PT at Coagulation factor X [2] of 31 µM. The corresponding values for `CCOP(=O)(OCC)/C(C#N)=C(\Nc1ccc2oc(C)cc2c1)N[C@H]1CCCCN(CC(=O)N2CCCC2)C1=O` are 0.658 µM and > 60 µM. On Coagulation factor X [1], `O=C(CN1CCCC[C@H](N/C(=C/[N+](=O)[O-])Nc2ccc3ccccc3c2)C1=O)N1CCCC1` returned an IC50 of 1 µM. With `Cc1cc2cc(N/C(N[C@H]3CCCCN(CC(=O)N4CCCC4)C3=O)=C(/C#N)S(=O)(=O)C(C)C)ccc2o1`, the IC50 at Coagulation factor X [1] was found to be 0.647 µM.

For the compound `Cc1cc2cc(N/C(N[C@H]3CCCCN(CC(=O)N4CCCC4)C3=O)=C(/C#N)S(C)(=O)=O)ccc2o1`, the IC50 against Coagulation factor X [1] turned out to be 0.046 µM. In addition, the 2PT on Coagulation factor X [2] came to 24 µM.

The compound `COc1ccc(N/C(=C\[N+](=O)[O-])N[C@H]2CCCCN(CC(=O)N3CCCC3)C2=O)cc1C` gave an IC50 on Coagulation factor X [1] of 3.4 µM. Still for that read-out and setting: to `CN(C)c1ccc(N/C(=C\[N+](=O)[O-])N[C@H]2CCCCN(CC(=O)N3CCCC3)C2=O)cc1` belongs > 34 µM; to `Cc1cc2cc(N/C(=C\[N+](=O)[O-])N[C@H]3CCCCN(CC(=O)N4CCCC4)C3=O)ccc2o1`, 0.051 µM.

In the case of `COc1ccc(N/C(=C\[N+](=O)[O-])N[C@H]2CCCCN(CC(=O)N3CCCC3)C2=O)cc1`, the IC50 at Coagulation factor X [1] worked out at 3.1 µM. On Coagulation factor X [1], `CCO/C(O)=C(C#N)/C(=N\[C@H]1CCCCN(CC(=O)N2CCCC2)C1=O)Nc1ccc2oc(C)cc2c1` gave an IC50 of 0.024 µM. The compound also yielded a 2PT at Coagulation factor X [2] of 31 µM. With `O=C(CN1CCCC[C@H](N/C(=C/[N+](=O)[O-])Nc2ccc3occc3c2)C1=O)N1CCCC1`, on Coagulation factor X [1], the IC50 was determined as 0.539 µM. `CN(C)c1cccc(N/C(=C\[N+](=O)[O-])N[C@H]2CCCCN(CC(=O)N3CCCC3)C2=O)c1` registered an IC50 at Coagulation factor X [1] of 2.1 µM. Compound `Cc1cc2cc(N/C(N[C@H]3CCCCN(CC(=O)N4CCCC4)C3=O)=C(/C#N)C(N)=O)ccc2o1` returned an IC50 against Coagulation factor X [1] of 0.017 µM. Also, the 2PT at Coagulation factor X [2] was 13 µM. At Coagulation factor X [1], `O=C(CN1CCCC[C@H](N/C(=C/[N+](=O)[O-])Nc2ccc3c(c2)CCO3)C1=O)N1CCCC1` yielded an IC50 of 1.5 µM. `Cc1cc2cc(NC(=N/[C@H]3CCCCN(CC(=O)N4CCCC4)C3=O)/C(C#N)=C(\O)OC(C)(C)C)ccc2o1` had an IC50 at Coagulation factor X [1] of 0.057 µM. Also, the 2PT at Coagulation factor X [2] was 60 µM. `Cc1cc2cc(N/C(N[C@H]3CCCCN(CC(=O)N4CCCC4)C3=O)=C(/C#N)C(=O)N3CCC(C)CC3)ccc2o1` had an IC50 at Coagulation factor X [1] of 0.057 µM. The compound further returned a 2PT at Coagulation factor X [2] of 21 µM.

In general, Ki refers to a dissociation constant, usually derived from enzyme kinetics or from competition with a known ligand. High values mean lower affinity, low ones higher affinity. For the compound `Cc1cc2cc(NC(=N/[C@H]3CCCCN(CC(=O)N4CCCC4)C3=O)/C(C#N)=C(\O)OCCCCO)ccc2o1`, 0.01 µM corresponded to half-maximal inhibition on Coagulation factor X [1] (IC50). Further, the inhibition constant Ki on Coagulation factor X [1] is 0.012 µM; in assay [3], > 5 µM; at Prothrombin, 6.3 µM; on Plasma kallikrein it was > 19.4 µM; in assay [4], > 14 µM; at Plasminogen it was > 22 µM. The Ki in [5] was 16 µM; in assay [6], > 21.5 µM; on Coagulation factor IX, > 10 µM; at Coagulation factor VII it was > 55 µM; at Chymotrypsinogen B, 9.42 µM. On Coagulation factor X [2], the 2PT worked out at 10 µM.
